In assay [1] the test system is Caco-2. The assay is described as follows: Cytotoxicity against human Caco2 cells assessed as inhibition of cell viability incubated for 72 hrs by MTT assay. The following applies: Caco-2, 72 h. The format is functional, cell-based. An outline of the steps: (§1)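 Cells seeded at 2,000–4,000 per well and left 24 h. They are then exposed to a range of compound concentrations for 72 h. Survival is read by adding CCK-8 solution and measuring absorbance at 450 nm. Mitomycin is the reference control.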

Another assay has as its system Jurkat. The assay is described as follows: Cytotoxicity against human Jurkat cells assessed as inhibition of cell viability incubated for 72 hrs by MTT assay. The class given is functional, cell-based. An outline of the steps:
as §1
(In general: Tetrazolium dyes change colour on reduction, which living cells bring about.)

The subject of the next assay is A549. The assay is described as follows: Cytotoxicity against human A549 cells assessed as inhibition of cell viability incubated for 72 hrs by MTT assay. The class given is functional, cell-based. The following applies: A549, 72 h. An outline of the steps: as §1
Assay [2] has as its system SK-BR-3. The assay is described as follows: Cytotoxicity against human SKBR3 cells assessed as inhibition of cell viability incubated for 72 hrs by MTT assay. The following applies: SK-BR-3, 72 h. The format is functional, cell-based. The procedure, abridged: as §1
Assay [3] concerns Staphylococcus aureus. The assay is described as follows: Antimicrobial activity against Staphylococcus aureus ATCC 29213 incubated for 18 hrs by resazurin staining based microbroth dilution assay. The format is functional. As to conditions: ATCC 29213, 18 h. An outline of the steps:
(§2)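 Strains grown overnight, diluted to 10^6 CFU/mL in LB broth. Compounds in DMSO, serially diluted in LB (pg/mL to ng/mL range), mixed 1:1 with bacterial suspension. Vancomycin is the reference, 0.03125–16 μg/mL. Plates incubated 37 °C for 18 h, then resazurin added for read-out. Duplicates per plate.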
A general note: Alamar Blue is a resazurin reagent that responds to reducing activity.

For assay [4], the system named is Staphylococcus aureus. The assay is described as follows: Antimicrobial activity against Methicillin-resistant Staphylococcus aureus incubated for 18 hrs by resazurin staining based microbroth dilution assay. The class given is functional. The procedure, abridged: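 Overnight culture diluted to 106 CFU/mL in LB broth, mixed 1:1 with compound serially diluted in LB on the plate from DMSO stock (1–512 ng/mL and 1–512 pg/mL series; vancomycin 0.03125–16 μg/mL). Incubated 37 °C for 18 h, then resazurin added to read growth; MIC taken from broth microdilution, duplicate per plate. Strain is a local hospital MRSA isolate.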

A further assay deals with Escherichia coli. The assay is described as follows: Antimicrobial activity against Escherichia coli incubated for 18 hrs by resazurin staining based microbroth dilution assay. The format is functional. The procedure, abridged: as §2
Assay [5] concerns Staphylococcus aureus. The assay is described as follows: Potency index, ratio of MIC for vancomycin to MIC for test compound for antimicrobial activity against Staphylococcus aureus ATCC 29213. The format is functional. An outline of the steps:
(§3)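 Overnight bacterial cultures diluted to 10^6 CFU/mL in LB broth, mixed 1:1 with LB holding serial dilutions of test compound (DMSO stocks, 1–512 pg/mL and 1–512 ng/mL series) or vancomycin (0.03125–16 μg/mL). Incubated 37 °C, 18 h, then resazurin added for read-out. Run in duplicate per plate. Index is vancomycin MIC divided by test-compound MIC.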

The test system of assay [6] is SK-BR-3. The assay is described as follows: Cytotoxicity against human SKBR3 cells assessed as inhibition of cell viability incubated for 8 hrs by rapid killing based MTT assay. The class given is functional. The procedure, abridged: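 Seeding was 2,000–4,000 cells/well, with 24 h attachment. Compound exposure at varying concentrations lasted only 8 h. Viability was read by CCK-8 absorbance at 450 nm. Mean ± SD of three replicates, with curves fitted.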

The subject of assay [7] is Staphylococcus aureus. The assay is described as follows: Potency index, ratio of MIC for vancomycin to MIC for test compound for antimicrobial activity against Methicillin-resistant Staphylococcus aureus. The format is functional. The procedure, abridged:
as §3

The test system of assay [8] is Caco-2. The assay is described as follows: Potency index, ratio of YPM G IC50 to compound IC50 for cytotoxicity against human Caco2 cells by MTT assay. The format is functional.
Assay [9] deals with SK-BR-3. The assay is described as follows: Potency index, ratio of YPM G IC50 to compound IC50 for cytotoxicity against human SKBR3 cells by MTT assay. The format is functional.

Structures are written as SMILES. Values after ≈ are worked out from the molar mass of the structure shown. Active and inactive are the calls of the source. The calls are words filed in the database; no cut-off is given here.

What is called IC50 is the concentration at which inhibition is half-maximal. The MIC is the least concentration at which growth counts as inhibited. A low value points to greater potency. `O=C1c2ccccc2C(=O)c2c3c(cc(O)c21)[C@@]12O[C@@]1([C@H](O)CO)[C@H](C#C/C=C\C#C[C@H]2O)N3`: the IC50 in the assay with Caco-2 [1] turned out to be 55.2 nM; in the assay with Jurkat, 0.62 nM; in the assay with A549, 3.41 nM; with SK-BR-3 [2], 24.2 nM. Further, the MIC with Staphylococcus aureus [3] and against Staphylococcus aureus [4] was 0.002 ng/mL (≈ 0.00439 nM) in each case.

As to `CO[C@@]12[C@H](COC(N)=O)C3=C(C(=O)C(C)=C(N)C3=O)N1C[C@@H]1N[C@@H]12` [MITOMYCIN], the half-maximal inhibitory concentration (IC50) in the assay on Caco-2 [1] came to 5800 nM; with Jurkat it was 430 nM; with A549, 270 nM; with SK-BR-3 [2] it was 1000 nM.

Consider `CN[C@H](CC(C)C)C(=O)N[C@H]1C(=O)N[C@@H](CC(N)=O)C(=O)N[C@H]2C(=O)N[C@H]3C(=O)N[C@H](C(=O)N[C@H](C(=O)O)c4cc(O)cc(O)c4-c4cc3ccc4O)[C@H](O)c3ccc(c(Cl)c3)Oc3cc2cc(c3O[C@@H]2O[C@H](CO)[C@@H](O)[C@H](O)[C@H]2O[C@H]2C[C@](C)(N)[C@H](O)[C@H](C)O2)Oc2ccc(cc2Cl)[C@H]1O` [VANCOMYCIN], for which the MIC against Escherichia coli was over 16000 ng/mL.

In the case of `C[C@@H](O)[C@@]12O[C@]13c1cc(O)c4c(c1N[C@H]2C#C/C=C\C#C[C@H]3O)C(=O)c1c(O)cccc1C4=O`, the IC50 in the assay with Caco-2 [1] was 3.4 nM; in the assay on Jurkat, 0.24 nM; in the assay with A549 it was 0.02 nM; in the assay on SK-BR-3 [2], 0.86 nM. Further, the MIC against Staphylococcus aureus [3] was under 0.001 ng/mL; with Staphylococcus aureus [4], under 0.001 ng/mL; against Escherichia coli it was 0.128 ng/mL (≈ 0.281 nM). The “Ratio IC50” value with Staphylococcus aureus [5] was 1000000; with Staphylococcus aureus [7] it was 1000000; in the assay with Caco-2 [8], 10; in the assay on SK-BR-3 [9], 10. Also, the outcome in the assay with SK-BR-3 [6] was Active.

As for `O=C1c2cccc(O)c2C(=O)c2c3c(cc(O)c21)[C@@]12O[C@@]1([C@H](O)CO)[C@H](C#C/C=C\C#C[C@H]2O)N3`, the IC50 is 3.16 nM with Caco-2 [1], 0.17 nM with Jurkat, 0.24 nM in the assay with A549 and 2.56 nM in the assay with SK-BR-3 [2]. Besides, the MIC in the assay on Staphylococcus aureus [3] is under 0.001 ng/mL; in the assay with Staphylococcus aureus [4], under 0.001 ng/mL; in the assay on Escherichia coli, 0.032 ng/mL (≈ 0.0679 nM). In addition, the “Ratio IC50” value was 1000000 in the assay on Staphylococcus aureus [5], 1000000 with Staphylococcus aureus [7], 10 in the assay with Caco-2 [8] and 10 with SK-BR-3 [9]. In addition, in the assay on SK-BR-3 [6], the result was Active.

Source of the values: ChEMBL document CHEMBL4414575, “Yangpumicins F and G, Enediyne Congeners from Micromonospora yangpuensis DSM 45577” (J Nat Prod, 2019).
